Source: PubChem
RGS4 act: potentiators or activators of RGS4. AID 463111. B-score at 10 µM. HEK293 M3R/inducible RGS4, carbachol calcium flux Fluo4; active compounds read low. 0.92% of 310,000 active;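 active = B-score of the integrated calcium signal more than 4 SD below the library mean, with starting fluorescence not abnormally high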;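 also: negative B-score means reduced calcium response which marks RGS4 activation or potentiation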
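Test system: HEK293 cells with stable M3R and inducible RGS4; also added: carbachol at ECmax as muscarinic agonist stimulus; schedule: dye loading 30 min 37 °C, buffer rest 30 min RT; technique: kinetic calcium fluorescence imaging with Fluo4-AM dye, 2 µM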
MrgX1 allo act: human MrgX1 positive allosteric modulation, primary screen | Q96LB2 | MrgX1-HEK293, Fluo-4 calcium flux, FDSS; active compounds read high | B-score at 10 µM | 0.63% of 310,000 active;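 active = plate-corrected calcium response at least 3 library SD above typical, normal starting fluorescence, not activating the receptor alone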;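 also: compound read alongside a low EC10 to EC30 dose of BAM8-22 agonist; peak minus trough fluorescence over baseline measured at the second addition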
Target sequence (Q96LB2 whole entry, looked up): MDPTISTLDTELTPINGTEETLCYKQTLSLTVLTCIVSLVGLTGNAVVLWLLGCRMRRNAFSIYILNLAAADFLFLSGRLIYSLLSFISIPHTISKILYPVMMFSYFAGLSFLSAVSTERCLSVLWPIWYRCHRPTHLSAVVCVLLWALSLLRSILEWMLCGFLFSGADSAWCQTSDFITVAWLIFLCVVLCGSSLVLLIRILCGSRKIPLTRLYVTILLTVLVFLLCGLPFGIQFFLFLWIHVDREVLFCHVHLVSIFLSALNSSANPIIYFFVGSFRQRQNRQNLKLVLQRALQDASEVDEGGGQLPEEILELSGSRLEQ
RGS4 block: inhibitors of human RGS4. HEK293 M3R/RGS4 inducible, Fluo-4 calcium flux; active compounds read high; triggered by carbachol at its EC20. 0.45% of 310,000 active. P49798. B-score at 10 µM;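 active = B-score, a plate-corrected calcium signal, over three deviations above library mean, with baseline fluorescence within five deviations of library mean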;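 also: RGS4 expression induced by doxycycline in cells with stable M3 receptor; B-score is computed from the integrated fluorescence ratio over baseline after carbachol; higher B-score means a larger calcium signal and so more RGS4 inhibition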
Target sequence (P49798 whole entry, looked up): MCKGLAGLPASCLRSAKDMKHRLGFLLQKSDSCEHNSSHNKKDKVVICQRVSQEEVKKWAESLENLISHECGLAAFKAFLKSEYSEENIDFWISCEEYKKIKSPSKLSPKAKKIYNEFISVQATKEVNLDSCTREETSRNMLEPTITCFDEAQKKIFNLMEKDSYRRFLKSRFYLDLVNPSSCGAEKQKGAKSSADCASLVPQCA
MrgX1 antagonist: antagonists of human MrgX1 receptor; MRGX1-HEK293 calcium flux, Fluo-4, BAM8-22 antagonism; active compounds read low; B-score at 10 µM; 1.3% of 310,000 active;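 active = calcium-response B-score plate-corrected more than 3 library SD below zero, starting fluorescence within 5 deviations, no agonist response on first addition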;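 also: peak minus trough fluorescence over baseline after final BAM8-22 challenge near maximal dose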
MrgX1 agonist: human MrgX1 receptor agonism, primary screen; AID 588627; MrgX1-HEK293 cells, Fluo-4 calcium fluorescence, agonist mode; active compounds read high; Q96LB2; B-score at 10 µM; 0.44% of 310,000 active;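 active = calcium response B-score plate-corrected fluorescence ratio at least 3 library SD, with starting fluorescence B-score inside 5 SD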
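System – MrgX1-expressing HEK293 cells · Incubation – cells plated overnight, dye loaded 0.5 h 37 °C, 0.5 h room temperature · Technique – kinetic Fluo-4 NW fluorescence of intracellular calcium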
RGS4 activ val: confirmation of RGS4 activators; inhibition, % at 10 µM; AID 602282; HEK293 M3R/RGS4 inducible, carbachol calcium flux Fluo4; shares compounds with RGS4 act; 89% of 1,100 active;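 active = inhibition above 3 SD of the buffer control wells, cut at about 41% in these data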;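 also: signal is the integrated peak-minus-minimum Fluo4 fluorescence over baseline ratio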
RGS4 act ctr: counter-screen for RGS4 activators: effect in non-induced cells; HEK293 M3R non-induced RGS4, Fluo4 calcium flux; after carbachol challenge at its EC90; shares compounds with RGS4 act; 82% of 1,100 active; AID 602283; inhibition, % at 10 µM;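 active = inhibition exceeding 3 SD of buffer-only control wells, cut at about 26% in these data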;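 also: percent drop in integrated peak-minus-baseline over baseline Fluo4 ratio after carbachol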
* marks the source's active call; other numbers are inactive results; i = inactive; / = not tested or not shown. Shown are actives, neighbours in structure and some others; about 3.5% of the full set was active somewhere.

SMILES	RGS4 act	MrgX1 allo act	RGS4 block	MrgX1 antagonist	MrgX1 agonist	RGS4 activ val	RGS4 act ctr
COc1ccc(Cl)cc1NC(=O)CN1C(=O)CC(C)S(=O)(=O)c2ccccc21 (stereo not drawn)	i	i	i	i	i	/	/
O=C(Nc1ccc(Cl)c(C(F)(F)F)c1)C(=O)N1CCCCC1	i	i	i	i	i	/	/
Cc1cc(/C=C(/C#N)c2nc3ccccc3[nH]2)c(C)n1-c1cc(C(=O)O)cc(C(=O)O)c1	-7.92*	/	i	/	/	52.5*	44.3*
CCOC(=O)N1CCC(NC2CCCCCCC2)CC1	-8.1*	i	i	i	i	82.0*	0.0
COc1ccccc1C(CNC(=O)C(C)(C)Oc1ccc(Cl)cc1)N1CCCC1 (stereo not drawn)	-8.85*	i	i	i	i	89.5*	25.8*
COC(=O)C1CCN(c2nc3ccccc3nc2C(C#N)C(=O)OCC(C)C)CC1 (stereo not drawn)	-7.92*	i	i	i	i	91.0*	75.3*
Cn1c(N)c(C(=O)COC(=O)c2ccc(Cl)c(S(=O)(=O)N3CCCC3)c2)c(=O)n(C)c1=O	i	i	i	i	i	/	/
CCOC(=O)c1c(C(C)(C)C)oc2ccc(OCC#N)cc12	-8.79*	i	i	i	i	92.5*	91.8*
CCN(CC)CCOCCOC(=O)C1(c2ccccc2)CCCC1	i	i	i	i	i	/	/
CCSc1nnc2n(-c3ccc(OC)cc3)c(=O)c3c4c(sc3n12)CCCC4	i	i	i	i	i	/	/
CCOc1ccc(N2C(=O)/C(=C/c3cc(OC)c(OC)c(OC)c3)N(CC(=O)OC)C2=S)cc1	i	i	i	i	i	/	/
Cc1cc(N2CCCCC2)n2ncc(-c3ccccc3)c2n1	-8.11*	i	i	i	i	93.5*	86.8*
COc1ccc(Br)cc1CNC(=O)Cn1nc(C)n2cccc2c1=O	i	i	i	i	i	/	/
CC(=O)Nc1ccc(N(C(=O)Cc2cccs2)C(C(=O)NC2CCCC2)c2ccncc2)cc1 (stereo not drawn)	i	i	i	i	i	/	/
CCNc1nc(NC(C)(C)C)nc(N2CCCC2)n1	-9.01*	i	i	i	i	82.5*	47.3*
Cc1cccc(N2CCN(C(=O)CSc3nc4ccccc4nc3N3CC(C)OC(C)C3)CC2)c1C (stereo not drawn)	-8.09*	i	i	i	i	85.0*	83.8*
CC(=O)N1CCN(S(=O)(=O)c2cccc(C(=O)Nc3ccccc3N3CCCC3)c2)CC1	i	i	i	i	i	/	/
Cc1ccc(C)c(N2CCN(C(=O)c3ccc(CS(=O)(=O)c4ccccc4C)o3)CC2)c1	-8.76*	i	i	i	i	88.5*	65.8*
N#Cc1ccccc1Sc1ccccc1C(=O)NCC(c1ccco1)N1CCCC1 (stereo not drawn)	-7.9*	i	i	i	i	65.0*	28.8*
CC12CCC(C(=O)Nc3ccccc3)(C/C1=N\O)C2(C)C (stereo not drawn)	i	i	i	i	i	/	/
CCN(c1ccccc1)S(=O)(=O)c1ccc(OC)c(NC(=O)CCc2nc3ccccc3c(=O)[nH]2)c1	-7.94*	i	i	i	i	85.0*	55.8*
CCOC(=O)C1CCCN(C(=O)c2cc3c(C)nc4ccccc4c3o2)C1 (stereo not drawn)	-9.24*	i	i	i	i	82.0*	61.3*
CCN(CC)C(=O)c1[nH]cnc1C(=O)Nc1ccc(OC)cc1	i	i	i	i	i	/	/
O=C(COC(=O)CCCN=C1NS(=O)(=O)c2ccccc21)NC(=O)NC1CCCC1	i	i	i	i	i	/	/
CC1CCN(c2c([N+](=O)[O-])c(=O)oc3ccccc23)CC1	i	i	i	i	i	/	/
SMILES	RGS4 act	MrgX1 allo act	RGS4 block	MrgX1 antagonist	MrgX1 agonist	RGS4 activ val	RGS4 act ctr
OC(CNCc1ccc(Cl)cc1)(c1ccccc1)c1ccc(F)cc1 (stereo not drawn)	-9.37*	i	i	i	i	94.0*	85.8*
c1ccc(Oc2cc(-n3cncn3)ncn2)cc1	i	i	i	i	i	/	/
C=C[C@]1(C)C[C@@H](OC(=O)CSCCN(CC)CC)[C@]2(C)C(C)CC[C@]3(CCC(=O)[C@H]32)[C@@H](C)[C@@H]1O (stereo partly drawn)	i	i	i	i	i	/	/
C/C(=N\NC(=O)C1(C)CC1(Br)Br)c1cccc(NC(=O)c2ccc(C)o2)c1 (stereo not drawn)	-12.1*	7.01*	i	i	i	91.5*	81.3*
CCOc1ccccc1N(C(C)=O)S(=O)(=O)c1ccc(Cl)cc1	i	i	i	i	i	/	/
CCN(CC)CCCOC(=O)C1(c2ccccc2)CCCC1	-10.8*	i	i	i	i	95.0*	92.8*
CC(=O)Nc1ccc(OCCCNC(=O)c2c(-c3ccccc3)noc2C)cc1	-8.56*	i	i	i	i	0.0	0.0
COc1ccc(C(=O)Nc2ccccc2[N+](=O)[O-])cc1S(=O)(=O)N1CCOCC1	i	i	i	i	i	/	/
COc1cnc(-c2ccccn2)nc1Oc1ccccc1Cl	i	i	i	i	i	/	/
CNS(=O)(=O)c1cccc(C(=O)OCc2cc(Cl)cc3c2OCOC3)c1	-8.6*	i	i	i	i	0.0	0.0
CC(CC(=O)N1CCc2ccccc21)S(=O)(=O)c1ccc2c(c1)NC(=O)CO2 (stereo not drawn)	i	i	i	i	i	/	/
O=C(Nc1ccc2c(c1)OCCO2)c1cccc2nc3ccccc3nc12	-9.28*	i	i	i	i	85.5*	52.3*
CCSc1nc(C(F)(F)F)cc(=O)n1-c1ccccc1	i	i	i	i	i	/	/
CC(=O)N1CCN(C(=O)c2cccc(S(=O)(=O)NCc3ccccc3)c2)CC1	i	i	i	i	i	/	/
COc1cccc(CNCc2ccccc2Br)c1OC	i	i	i	i	i	/	/
CC1C(=O)C(C)C(c2ccccc2F)NC1c1ccccc1F (stereo not drawn)	i	i	i	i	i	/	/
O=C(O)c1ccc(CS(=O)(=O)c2c(Cl)cccc2Cl)o1	i	i	i	i	i	/	/
CCOc1ccc(Br)cc1S(=O)(=O)NC(=O)c1ccccc1	i	i	i	i	i	/	/
CCOc1ccc(N(CC(=O)N2CCOCC2)S(=O)(=O)c2ccc(Cl)cc2)cc1	i	i	i	i	i	/	/
O=c1c2ccccc2nc(/C=C/c2cccnc2)n1CCc1ccccc1	-9.69*	i	i	i	i	56.5*	0.0
Cc1cccc2c1Sc1ccc(Cl)cc1CC2N1CCNCC1 (stereo not drawn)	-7.63*	i	i	i	i	93.0*	96.3*
